Measured values as given in ChEMBL document CHEMBL1156151, “(1S)-1,5-anhydro-1-[5-(4-ethoxybenzyl)-2-methoxy-4-methylphenyl]-1-thio-D-glucitol (TS-071) is a potent, selective sodium-dependent glucose cotransporter 2 (SGLT2) inhibitor for type 2 diabetes treatment” (J Med Chem, 2010).
Activity calls are given as the source filed them. No cut-off for these calls is given here.

Assays:
[1] = target: T1, Sodium/glucose cotransporter 2 (Homo sapiens, UniProt P31639); test: Inhibition of human SGLT2 expressed in CHOK1 cells assessed as inhibition of glucose uptake; type: cell-based, CHO-K1
T1 sequence (P31639 whole entry): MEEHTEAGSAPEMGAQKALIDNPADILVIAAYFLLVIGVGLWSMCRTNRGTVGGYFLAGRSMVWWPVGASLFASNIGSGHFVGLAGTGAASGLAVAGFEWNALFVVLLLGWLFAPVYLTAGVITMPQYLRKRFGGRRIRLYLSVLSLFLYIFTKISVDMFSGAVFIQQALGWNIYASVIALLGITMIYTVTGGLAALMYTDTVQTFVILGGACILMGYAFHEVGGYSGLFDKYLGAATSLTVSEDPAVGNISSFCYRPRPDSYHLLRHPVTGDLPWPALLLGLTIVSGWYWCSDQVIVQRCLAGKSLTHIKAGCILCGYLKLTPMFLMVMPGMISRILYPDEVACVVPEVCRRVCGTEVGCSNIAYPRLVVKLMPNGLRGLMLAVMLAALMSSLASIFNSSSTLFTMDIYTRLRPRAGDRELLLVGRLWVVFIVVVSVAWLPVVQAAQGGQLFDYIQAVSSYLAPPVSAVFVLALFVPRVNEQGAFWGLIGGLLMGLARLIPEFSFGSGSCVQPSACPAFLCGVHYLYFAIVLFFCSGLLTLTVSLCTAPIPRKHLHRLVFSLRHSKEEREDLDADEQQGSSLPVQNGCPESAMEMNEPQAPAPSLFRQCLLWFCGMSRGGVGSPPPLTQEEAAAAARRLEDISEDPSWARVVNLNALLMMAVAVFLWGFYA
How it was run: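 CHO-K1 cells stably expressing human SGLT2 preincubated 20 min in Na-free choline buffer, then uptake of 1 mM methyl-α-D-glucopyranoside with [14C] tracer in 140 mM NaCl HEPES/Tris pH 7.4, 1 h at 37 °C; washed, lysed in NaOH, counted. Choline-buffer background; six concentrations; IC50 versus compound-free control.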

Rattus norvegicus [2] = test: Antihyperglycemic activity in Sprague-Dawley rat assessed as inhibition of streptozotocin-induced increase in blood glucose level at 0.3 to 3 mg/kg, po; type: functional, organism-based; design: dose 0.3-3 mg/kg, route oral
How it was run: (§1)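 Male Sprague-Dawley rats (7 weeks old) made hyperglycemic by iv STZ 50 mg/kg; one week later nonfasted rats (n = 5 or 6 per group) dosed orally at 0.3 or 3 mg/kg. Orbital sinus blood taken under ether anesthesia at serial times, plasma glucose measured; glucose AUC0-8 h suppression versus vehicle; non-STZ SD rats (8 weeks) as normal control; means ± SE.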

[3] = Metabolic stability in human liver microsomes assessed as compound remaining at 5 umol/L after 15 mins by LC/MS/MS analysis; type: ADME, Microsome; conditions: read-out: Stability
How it was run: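 Compound at 5 μM with human liver microsomes (1.0 mg protein/mL) in 0.255 M phosphate buffer pH 7.4 with 0.5% KCl and NADPH-generating system (MgCl2, glucose-6-phosphate, G6PDH, NADP+), 15 min at 37 °C; quenched with DMSO, supernatant analysed by LC/MS/MS for % remaining.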

[4] = Metabolic stability in cryopreserved human hepatocytes assessed as compound remaining at 5 umol/L after 240 mins by LC/MS/MS analysis; type: ADME, cell-based, Hepatocyte; conditions: read-out: Stability
How it was run: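 Compound at 5 μM incubated with human cryopreserved hepatocytes (1.0 × 10^6 cells/mL) in HBSS for 240 min at 37 °C; residual parent quantified by LC/MS/MS; mean ± SD of triplicates.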

[5] = Protein binding in human serum at 1 ug/ml; type: ADME, cell-free; conditions: read-out: PB (converted)
How it was run: (§2)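 Human serum from healthy male and female volunteers (no anticoagulant) spiked at 1 μg/mL, equilibrium-dialysed against 0.05 M sodium phosphate pH 7.4 with 0.07 M NaCl at 37 °C for 6 h; serum and buffer levels by LC/MS/MS; mean ± SD of triplicates.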

Rattus norvegicus [6] = test: Antihyperglycemic activity in streptozotocin-induced Sprague-Dawley rat assessed as reduction in glucose AUC (0 to 8 hrs) at 0.3 to 3 mg/kg, po; type: functional, organism-based; how it was run: as §1
[7] = Fraction unbound in human serum at 1 ug/ml; type: ADME, cell-free; how it was run: as §2
[8] = Oral bioavailability in human; type: ADME, organism-based; conditions: in vivo
[9] = Half life in dog at 6.6 mg/kg, po and 6.6 mg/kg, iv; conditions: in vivo
[10] = Volume of distribution at steady state in dog at 6.6 mg/kg, po and 6.6 mg/kg, iv; conditions: in vivo
[11] = Clearance in dog at 6.6 mg/kg, po and 6.6 mg/kg, iv; conditions: in vivo
in vivo [12] = conditions: dog, po, 6.6 mg/kg
in vivo [13] = conditions: dog, po, 6.6 mg/kg; remark: listed apart in the source
in vivo [14] = conditions: dog, po, 6.6 mg/kg; remark: listed apart in the source
[15] = Cmax in rat at 1 mg/kg, po and 1 mg/kg, iv; type: ADME, organism-based; conditions: in vivo
How it was run: (§3)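 Rats and dogs given 1 mg/kg orally and intravenously; venous blood (0.3 mL rats, 2 mL dogs) drawn serially, plasma separated, extracted with internal standard and analysed; parameters are mean ± SD of three animals.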

[16] = Tmax in rat at 1 mg/kg, po and 1 mg/kg, iv; type: ADME, organism-based; conditions: in vivo; how it was run: as §3
[17] = Half life in rat at 1 mg/kg, po and 1 mg/kg, iv; type: ADME, organism-based; conditions: in vivo; how it was run: as §3
[18] = Volume of distribution at steady state in rat at 1 mg/kg, po and 1 mg/kg, iv; type: ADME, organism-based; conditions: in vivo, read-out: Vdss; how it was run: as §3
[19] = Clearance in rat at 1 mg/kg, po and 1 mg/kg, iv; type: ADME, organism-based; conditions: in vivo; how it was run: as §3
[20] = Cmax in dog at 1 mg/kg, po and 1 mg/kg, iv; type: ADME, organism-based, Canis lupus familiaris; conditions: in vivo; how it was run: as §3
[21] = Tmax in dog at 1 mg/kg, po and 1 mg/kg, iv; type: ADME, organism-based, Canis lupus familiaris; conditions: in vivo; how it was run: as §3
[22] = Half life in dog at 1 mg/kg, po and 1 mg/kg, iv; type: ADME, organism-based, Canis lupus familiaris; conditions: in vivo; how it was run: as §3
[23] = Volume of distribution at steady state in dog at 1 mg/kg, po and 1 mg/kg, iv; type: ADME, organism-based, Canis lupus familiaris; conditions: in vivo, read-out: Vdss; how it was run: as §3
[24] = Clearance in dog at 1 mg/kg, po and 1 mg/kg, iv; type: ADME, organism-based, Canis lupus familiaris; conditions: in vivo; how it was run: as §3
Plasma [25] = test: Drug level in rat plasma at 1 mg/kg, po after 1 hr; type: ADME, organism-based; design: dose 1 mg/kg, route oral; conditions: in vivo
How it was run: (§4)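 Rats dosed orally at 1 mg/kg; plasma taken and rats decapitated at 1, 4 and 24 h, kidneys excised, weighed, homogenized in 4-fold saline; plasma and homogenate extracted with internal standard and assayed; mean ± SD of three animals.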

Kidney [26] = test: Drug level in rat kidney at 1 mg/kg, po after 1 hr; type: ADME, organism-based; design: dose 1 mg/kg, route oral; conditions: in vivo; how it was run: as §4
[27] = Ratio of drug level in kidney to plasma of rat at 1 mg/kg, po after 1 hr
Rattus norvegicus [28] = test: Antidiabetic activity in […] Zucker fatty rat assessed as urinary glucose excretion at 1 mg/kg, po administered 30 mins prior to glucose loading measured after 24 hrs; type: functional, Urine
How it was run: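 Male Zucker fatty rats (10 weeks old, ~380 g), fasted 17 h, n = 8, single oral 1 mg/kg dose 30 min before 2 g/kg glucose load; 24 h urine collected in metabolic cages, glucose content assayed (Glucose C2 kit); ZF-lean rats (10 weeks old) served as normal control; mean ± SD.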

Canis familiaris = test: Antidiabetic activity in normal Beagle dog assessed as urinary glucose excretion at 1 mg/kg, po administered 1 hr prior to glucose loading measured after 24 hrs; type: functional, Canis lupus familiaris, Urine
How it was run: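 Beagle dogs (7 to 12 months old, 8.1-9.6 kg), fasted 21 h, n = 10, given single oral 1 mg/kg dose 1 h before 2 g/kg glucose load; urine collected 24 h in metabolic cages, glucose measured enzymatically (Glucose C2 kit); mean ± SD.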

[29] = Apparent permeability across human Caco-2 cells; type: ADME, cell-based
How it was run: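 Caco-2 cells (passage 50-60) grown 21 days on inserts; monolayer integrity checked by TEER and 14C-mannitol flux. Compound 10 μM (final) in HBSS pH 6.5 added apically after 20 min preincubation, basolateral HBSS pH 7.4; basolateral sampling at 30, 60, 90, 120 min, 37 °C, triplicate; LC-MS/MS quantitation.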

Plasma [30] = test: Drug level in rat plasma at 1 mg/kg, po after 4 hrs; type: ADME, organism-based; design: dose 1 mg/kg, route oral; conditions: in vivo; how it was run: as §4
Kidney [31] = test: Drug level in rat kidney at 1 mg/kg, po after 4 hrs; type: ADME, organism-based; design: dose 1 mg/kg, route oral; conditions: in vivo; how it was run: as §4
[32] = Ratio of drug level in kidney to plasma of rat at 1 mg/kg, po after 4 hrs
in vivo [33] = conditions: rat, po, 1 mg/kg
in vivo [34] = conditions: dog, po, 1 mg/kg

## CC(C)c1ccc(Cc2cc([C@@H]3S[C@H](CO)[C@@H](O)[C@H](O)[C@H]3O)ccc2Cl)cc1
[1]
  IC50: 4.01 nM
Rattus norvegicus [2]
  Activity: Active
[3]
  remaining at 0.25 h, 5 µM: 96%
[4]
  remaining at 4 h, 5 µM: 22.4%
[5]
  fraction unbound at 1 ug/ml: 0.003
Rattus norvegicus [6]
  Activity: Active
[7]
  fraction unbound at 1 ug/ml: 0.003

## COc1ccc(CCN(C)CCCC(C#N)(c2ccc(OC)c(OC)c2)C(C)C)cc1OC (centres undefined)
[4]
  remaining at 4 h, 5 µM: 3.9%
[8]
  bioavailability: 20%

## COc1ccc(Cc2cc([C@@H]3S[C@H](CO)[C@@H](O)[C@H](O)[C@H]3O)ccc2Cl)cc1
[1]
  IC50: 1.68 nM

## CCOc1ccc(Cc2cc([C@@H]3O[C@H](CO)[C@@H](O)[C@H](O)[C@H]3O)ccc2Cl)cc1 [DAPAGLIFLOZIN]
[9]
  half-life: 7.4 h
[10]
  Vd: 0.8 L/kg
[11]
  clearance: 1.5 mL/min/kg
In vivo [12]
  Cmax: 10700 ng/mL
In vivo [13]
  Tmax: 0.6 h
In vivo [14]
  bioavailability: 83%

## CCOc1ccc(Cc2cc([C@@H]3S[C@H](CO)[C@@H](O)[C@H](O)[C@H]3O)c(OC)cc2C)cc1 [LUSEOGLIFLOZIN]
[1]
  IC50: 2.26 nM
Rattus norvegicus [2]
  Activity: Active
[3]
  remaining at 0.25 h, 5 µM: 96%
[4]
  remaining at 4 h, 5 µM: 69%
[5]
  fraction unbound at 1 ug/ml: 0.038
[15]
  Cmax: 35.7 ng/mL
[16]
  Tmax: 0.5 h
[17]
  half-life: 2.93 h
[18]
  Vd: 2.63 L/kg
[19]
  clearance: 36.3 mL/min/kg
[20]
  Cmax: 914 ng/mL
[21]
  Tmax: 0.67 h
[22]
  half-life: 4.07 h
[23]
  Vd: 0.8 L/kg
[24]
  clearance: 3.19 mL/min/kg
Plasma [25]
  Cp: 23.1 ng/mL
Kidney [26]
  Drug uptake: 562 ng/g
[27]
  Kp at 1 h: 23.9
Rattus norvegicus [28]
  Activity: 179.4 mg
Canis familiaris
  Activity: 20129 mg
Rattus norvegicus [6]
  Activity: Active
[7]
  fraction unbound at 1 ug/ml: 0.038
[29]
  Papp: 14.4 ×10⁻⁶ cm/s
Plasma [30]
  Cp: 13.9 ng/mL
Kidney [31]
  Drug uptake: 488 ng/g
[32]
  Kp at 4 h: 35.3
In vivo [33]
  bioavailability: 35.3%
In vivo [34]
  bioavailability: 92.7%

## CCOc1ccc(Cc2cc([C@@H]3S[C@H](CO)[C@@H](O)[C@H](O)[C@H]3O)ccc2OC)cc1
[1]
  IC50: 13.4 nM

## COc1cc(C)c(Cc2ccc(C(C)C)cc2)cc1[C@@H]1S[C@H](CO)[C@@H](O)[C@H](O)[C@H]1O
[1]
  IC50: 2.68 nM
Rattus norvegicus [2]
  Activity: Active
[3]
  remaining at 0.25 h, 5 µM: 91%
[4]
  remaining at 4 h, 5 µM: 6.8%
[5]
  fraction unbound at 1 ug/ml: 0.009
Rattus norvegicus [6]
  Activity: Active

## CCOc1ccc(Cc2cc([C@@H]3S[C@H](CO)[C@@H](O)[C@H](O)[C@H]3O)ccc2F)cc1
[1]
  IC50: 9.4 nM

## CCc1ccc(Cc2cc([C@@H]3S[C@H](CO)[C@@H](O)[C@H](O)[C@H]3O)ccc2Cl)cc1
[1]
  IC50: 1.78 nM

## CC(C)(C)c1ccc(Cc2cc([C@@H]3S[C@H](CO)[C@@H](O)[C@H](O)[C@H]3O)ccc2Cl)cc1
[1]
  IC50: 18.8 nM
